Test results: ChEMBL document CHEMBL2040727, “Substituted thiazoles VI. Synthesis and antitumor activity of new 2-acetamido- and 2 or 3-propanamido-thiazole analogs” (2012)

Tests used:
Type in all cases: functional
HL-60(TB) = assay: Growth inhibition of human HL-60(TB) cells at 10 uM after 48 hrs by coulter counter analysis; conditions: HL-60, 48 h, read-out: GI
How it was run: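 Cells grown in RPMI 1640 with 10% FBS. Compound was dissolved in DMSO and diluted in PBS (under 1% DMSO final), then added in duplicate wells to culture at 6 × 10⁴ cells/ml. PBS/DMSO vehicle controls were included. Incubated at 37 °C, humidified 5% CO₂, for 48 h. Cells were diluted 10-fold in saline and Coulter-counted. Single-dose NCI-60 screen, read as percent growth inhibition.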

K562 = assay: Growth inhibition of human K562 cells at 10 uM after 48 hrs by coulter counter analysis; conditions: K562, 48 h, read-out: GI
How it was run: (§1)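 Single-dose NCI 60-line panel screen of test compounds. Cells grown in RPMI 1640 with 10% FBS. Compounds dissolved in DMSO, then diluted in phosphate buffer saline (final DMSO below 1%). Wells run in duplicate at 6 × 10⁴ cells/ml. Controls held PBS and DMSO at matching dilutions. Incubation 48 h at 37 °C under humidified 5% CO2. Cells diluted tenfold in saline and counted by Coulter counter. Percent growth inhibition taken from mean-graph of treated-cell growth.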

MOLT-4 = assay: Growth inhibition of human MOLT4 cells at 10 uM after 48 hrs by coulter counter analysis; conditions: MOLT-4, 48 h, read-out: GI; how it was run: as §1
RPMI-8226 = assay: Growth inhibition of human RPMI8226 cells at 10 uM after 48 hrs by coulter counter analysis; conditions: RPMI-8226, 48 h, read-out: GI; how it was run: as §1
SR = assay: Growth inhibition of human SR cells at 10 uM after 48 hrs by coulter counter analysis; conditions: read-out: GI
How it was run: (§2)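 Single-dose screen in the NCI 60 cell line panel. Cells grown in RPMI 1640 with 10% FBS. Compounds dissolved in DMSO and diluted in phosphate buffered saline, final DMSO under 1%. Duplicate wells seeded from culture at 6 × 10⁴ cells/ml. Incubated 48 h at 37 °C, humidified, 5% CO2. Cells diluted tenfold in saline and Coulter-counted. Percent growth inhibition computed against PBS/DMSO controls.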

A549 = assay: Growth inhibition of human A549/ATCC cells at 10 uM after 48 hrs by coulter counter analysis; conditions: A549, 48 h, read-out: GI; how it was run: as §1
HOP-92 = assay: Growth inhibition of human HOP92 cells at 10 uM after 48 hrs by coulter counter analysis; conditions: HOP-92, 48 h, read-out: GI; how it was run: as §1
NCI-H23 = assay: Growth inhibition of human NCI-H23 cells at 10 uM after 48 hrs by coulter counter analysis; conditions: NCI-H23, 48 h, read-out: GI; how it was run: as §1
NCI-H322M = assay: Growth inhibition of human NCI-H322M cells at 10 uM after 48 hrs by coulter counter analysis; conditions: read-out: GI; how it was run: as §1
NCI-H460 = assay: Growth inhibition of human NCI-H460 cells at 10 uM after 48 hrs by coulter counter analysis; conditions: NCI-H460, 48 h, read-out: GI; how it was run: as §1
HCC 2998 = assay: Growth inhibition of human HCC2998 cells at 10 uM after 48 hrs by coulter counter analysis; conditions: HCC 2998, 48 h, read-out: GI; how it was run: as §1
HCT-116 = assay: Growth inhibition of human HCT116 cells at 10 uM after 48 hrs by coulter counter analysis; conditions: HCT-116, 48 h, read-out: GI; how it was run: as §1
HCT-15 = assay: Growth inhibition of human HCT15 cells at 10 uM after 48 hrs by coulter counter analysis; conditions: HCT-15, 48 h, read-out: GI; how it was run: as §1
HT-29 = assay: Growth inhibition of human HT-29 cells at 10 uM after 48 hrs by coulter counter analysis; conditions: HT-29, 48 h, read-out: GI; how it was run: as §1
KM12 = assay: Growth inhibition of human KM12 cells at 10 uM after 48 hrs by coulter counter analysis; conditions: KM12, 48 h, read-out: GI; how it was run: as §1
SW-620 = assay: Growth inhibition of human SW620 cells at 10 uM after 48 hrs by coulter counter analysis; conditions: SW-620, 48 h, read-out: GI; how it was run: as §2
SF-295 = assay: Growth inhibition of human SF295 cells at 10 uM after 48 hrs by coulter counter analysis; conditions: SF-295, 48 h, read-out: GI; how it was run: as §1
SF-539 = assay: Growth inhibition of human SF539 cells at 10 uM after 48 hrs by coulter counter analysis; conditions: SF-539, 48 h, read-out: GI; how it was run: as §1
SNB-75 = assay: Growth inhibition of human SNB75 cells at 10 uM after 48 hrs by coulter counter analysis; conditions: SNB-75, 48 h, read-out: GI; how it was run: as §2
U-251 = assay: Growth inhibition of human U251 cells at 10 uM after 48 hrs by coulter counter analysis; conditions: U-251, 48 h, read-out: GI; how it was run: as §2
M14 = assay: Growth inhibition of human M14 cells at 10 uM after 48 hrs by coulter counter analysis; conditions: M14, 48 h, read-out: GI; how it was run: as §1
SK-MEL-2 = assay: Growth inhibition of human SK-MEL-2 cells at 10 uM after 48 hrs by coulter counter analysis; conditions: SK-MEL-2, 48 h, read-out: GI; how it was run: as §1
SK-MEL-5 = assay: Growth inhibition of human SK-MEL-5 cells at 10 uM after 48 hrs by coulter counter analysis; conditions: SK-MEL-5, 48 h, read-out: GI; how it was run: as §1
UACC-62 = assay: Growth inhibition of human UACC62 cells at 10 uM after 48 hrs by coulter counter analysis; conditions: UACC-62, 48 h, read-out: GI; how it was run: as §2
OVCAR-4 = assay: Growth inhibition of human OVCAR4 cells at 10 uM after 48 hrs by coulter counter analysis; conditions: OVCAR-4, 48 h, read-out: GI; how it was run: as §1
A498 = assay: Growth inhibition of human A498 cells at 10 uM after 48 hrs by coulter counter analysis; conditions: A498, 48 h, read-out: GI; how it was run: as §1
ACHN = assay: Growth inhibition of human ACHN cells at 10 uM after 48 hrs by coulter counter analysis; conditions: read-out: GI; how it was run: as §1
RXF 393 = assay: Growth inhibition of human RXF393 cells at 10 uM after 48 hrs by coulter counter analysis; conditions: RXF 393, 48 h, read-out: GI; how it was run: as §1
UO-31 = assay: Growth inhibition of human UO31 cells at 10 uM after 48 hrs by coulter counter analysis; conditions: UO-31, 48 h, read-out: GI; how it was run: as §2
PC-3 = assay: Growth inhibition of human PC3 cells at 10 uM after 48 hrs by coulter counter analysis; conditions: PC-3, 48 h, read-out: GI; how it was run: as §1
DU-145 = assay: Growth inhibition of human DU145 cells at 10 uM after 48 hrs by coulter counter analysis; conditions: DU-145, 48 h, read-out: GI; how it was run: as §1
MCF7 = assay: Growth inhibition of human MCF7 cells at 10 uM after 48 hrs by coulter counter analysis; conditions: MCF7, 48 h, read-out: GI; how it was run: as §1
T47D = assay: Growth inhibition of human T47D cells at 10 uM after 48 hrs by coulter counter analysis; conditions: read-out: GI; how it was run: as §2
CCRF-CEM = assay: Growth inhibition of human CCRF-CEM cells at 10 uM after 48 hrs by coulter counter analysis; conditions: read-out: GI; how it was run: as §1

| Compound | inhibition of growth at 10 µM (HL-60(TB)) [%] | inhibition of growth at 10 µM (K562) [%] | inhibition of growth at 10 µM (MOLT-4) [%] | inhibition of growth at 10 µM (RPMI-8226) [%] | inhibition of growth at 10 µM (SR) [%] | inhibition of growth at 10 µM (A549) [%] | inhibition of growth at 10 µM (NCI-H23) [%] | inhibition of growth at 10 µM (NCI-H322M) [%] | inhibition of growth at 10 µM (NCI-H460) [%] | inhibition of growth at 10 µM (HCC 2998) [%] | inhibition of growth at 10 µM (HCT-116) [%] | inhibition of growth at 10 µM (HCT-15) [%] | inhibition of growth at 10 µM (HT-29) [%] | inhibition of growth at 10 µM (KM12) [%] | inhibition of growth at 10 µM (SW-620) [%] | inhibition of growth at 10 µM (SF-295) [%] | inhibition of growth at 10 µM (SF-539) [%] | inhibition of growth at 10 µM (SNB-75) [%] | inhibition of growth at 10 µM (U-251) [%] | inhibition of growth at 10 µM (M14) [%] | further results |
| --- | --- | --- | --- | --- | --- | --- | --- | --- | --- | --- | --- | --- | --- | --- | --- | --- | --- | --- | --- | --- | --- |
| CCOC(=O)c1sc(NC(=O)CCN2CCN(C)CC2)nc1C | < 10 | < 10 | < 10 | < 10 | 20.3 | < 10 | < 10 | < 10 | < 10 | < 10 | < 10 | < 10 | < 10 | < 10 | < 10 | < 10 | < 10 | < 10 | < 10 | < 10 | inhibition of growth at 10 µM (HOP-92): < 10%; inhibition of growth at 10 µM (SK-MEL-2): < 10%; inhibition of growth at 10 µM (SK-MEL-5): < 10%; inhibition of growth at 10 µM (UACC-62): < 10%; inhibition of growth at 10 µM (OVCAR-4): < 10%; inhibition of growth at 10 µM (A498): < 10%; inhibition of growth at 10 µM (ACHN): < 10%; inhibition of growth at 10 µM (RXF 393): < 10%; inhibition of growth at 10 µM (UO-31): 19.3%; inhibition of growth at 10 µM (PC-3): < 10%; inhibition of growth at 10 µM (DU-145): < 10%; inhibition of growth at 10 µM (MCF7): 16.3%; inhibition of growth at 10 µM (T47D): < 10%; inhibition of growth at 10 µM (CCRF-CEM): 96.2% |
| CCOC(=O)c1sc(NC(=O)CN(C)C)nc1C | < 10 | < 10 | < 10 | < 10 | < 10 | < 10 | < 10 | < 10 | < 10 | < 10 | < 10 | < 10 | < 10 | < 10 | < 10 | < 10 | < 10 | < 10 | < 10 | < 10 | inhibition of growth at 10 µM (HOP-92): < 10%; inhibition of growth at 10 µM (SK-MEL-2): < 10%; inhibition of growth at 10 µM (SK-MEL-5): < 10%; inhibition of growth at 10 µM (UACC-62): < 10%; inhibition of growth at 10 µM (OVCAR-4): < 10%; inhibition of growth at 10 µM (A498): < 10%; inhibition of growth at 10 µM (ACHN): < 10%; inhibition of growth at 10 µM (RXF 393): < 10%; inhibition of growth at 10 µM (UO-31): 14.8%; inhibition of growth at 10 µM (PC-3): < 10%; inhibition of growth at 10 µM (DU-145): < 10%; inhibition of growth at 10 µM (MCF7): < 10%; inhibition of growth at 10 µM (T47D): < 10% |
| O=C(CCCl)Nc1nc(-c2ccccc2)cs1 | 17.9 | 69.3 | 40.7 | 93.1 | 65.4 | 53.1 | 34.7 | 29.2 | 63.6 | 15.8 | 78.3 | 73 | 76.1 | 52.6 | 70.7 | 46.3 | 81.5 | 60.6 | 55.8 | 52.7 | inhibition of growth at 10 µM (SK-MEL-2): 71.2%; inhibition of growth at 10 µM (SK-MEL-5): 48.9%; inhibition of growth at 10 µM (UACC-62): 39%; inhibition of growth at 10 µM (OVCAR-4): 24.8%; inhibition of growth at 10 µM (A498): 78.4%; inhibition of growth at 10 µM (ACHN): 50.7%; inhibition of growth at 10 µM (RXF 393): 80.4%; inhibition of growth at 10 µM (UO-31): 83.2%; inhibition of growth at 10 µM (PC-3): 57.9%; inhibition of growth at 10 µM (DU-145): 89.8%; inhibition of growth at 10 µM (MCF7): 75.9%; inhibition of growth at 10 µM (T47D): 55.2%; inhibition of growth at 10 µM (CCRF-CEM): 92.7% |
